In the EternaBench riboswitch data:

Test system: MS2 coat protein
Test: apparent Kd, MS2 coat protein; higher = weaker binding; RNA-MaP array; FMN 200 µM where present
In short: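 The apparent Kd is reported as the median of filtered per-cluster binding-curve fits. To get these curves, designs transcribed by stalled E. coli RNA polymerase on Illumina sequencing-chip clusters were titrated with SNAP-549-labelled MS2 coat protein from 0.7 or 1.5 nM, doubling to 3 µM. Titrations were run without and then with constant ligand in 100 mM Tris-HCl pH 7.5, 80 mM KCl, 4 mM MgCl2, BSA, DTT, yeast tRNA and Tween-20, and green signal was normalised to red-channel RNA signal and control-cluster median Fmax.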

[1] = designed as: ON switch for flavin mononucleotide, no ligand
[2] = ligand present: flavin mononucleotide, designed as: ON switch for flavin mononucleotide
[3] = designed as: OFF switch for flavin mononucleotide, no ligand
[4] = ligand present: flavin mononucleotide, designed as: OFF switch for flavin mononucleotide

Row | Sequence | apparent Kd [1] [nM] | apparent Kd [2] [nM] | apparent Kd [3] [nM] | apparent Kd [4] [nM]
1 | GCCAUCGCAUGAGGAUAUGCUCCGGUUUCCGGAGCAGAAGGCAUGUCAUAAGACAUGAGGAUCACCCAUGUAGUUAAGAUGGCA | 715 | 33.6 | – | –
2 | CUUUUGUGAGGAUAUUAGUUGUAAAUAAAUAAAAUUACUACUGAGAAGGCACAUGAGGAUCACCCAUGUUCCUC | – | – | 33.3 | 161
3 | CCACCCUGAGGAUAUCCACCCUCAUACAUGAGGAUCACCCAUGUUCAUCCCUGAGUUCCCGGAGAAGGCAGAUUCC | – | – | 55.3 | 47.5
4 | CGGAUCAAUACAGGAUAUGGUGACGCACAUGAGGAUCACCCAUGUCCGCAGCGUGCUAAGCACGCCCAGAAGGGUAUUGAUUCG | 738 | 68.3 | – | –
5 | AGUGAGGGAGGAUAUACGUUGGUAUCACUGCAUUCGUCGUCACAUGAGGAUCACCCAUGUAGAAGGCCCGAGAG | – | – | 28.8 | 79.1
6 | UCGCUGCGAGGAUAUACAUGAGGAUCACCCAUGUACGGGUCCGGGUCUUCGUCCAUUGGUAGAAGGCGCAGUGA | – | – | 23.1 | 204
7 | ACAUGACAUGAGGAUCACCCAUGUGAGGAUAUGCGAAAAAAAAAAAAAAAAAAAAUUGGCAGAAGGCACAAAAU | – | – | 167 | 180
8 | GACAUUGGCAAGAAGGCAAACAUGAGGAUCACCCAUGUUCUGUAUGUAUUUUGAGGAUAUUGCCAAUGUAUGUGGAUCACCCAA | – | – | 8.91 | 10.1
9 | GGGUACAUCGGAGGAUAUCAUGUAAAUACAUGAGGAUCACCCAUGUCGAUGGAGACAUCGCAGAUUGAGAAGGCCGAUGUACCG | 28 | 5.26 | – | –
10 | AGAUGUGAACAUGAGGAUCACCCAUGUGACUAGGUUUAUUUCAGAAGGCAUUUAUAGAGAUUAUAUGAGGAUAUGAAGUUUUAA | 12.4 | 6.45 | – | –
11 | GUGUACAGAGGAUAUACAAUAGGAGUUACGAAAGUAACUUCACAUGAGGAUCACCCAUGUAGAAGGCUGUACAC | – | – | 18.1 | 37.8
12 | GUUAUAGGAGGAUAUACAUGAGGAUCACCCAUGUCUCAUCCAUGGCAACGAACCUAUUGUAGAAGGCUUGAAGA | – | – | 28.9 | 113
13 | AGUCGGAGCAGAGGAUAUACAUGAGGAUCACCCAUGUAAUAUGAUCUAGCCAGGAAACUGGCAAUGUAGAAGGCUGCUCCGACA | – | – | 92.3 | 797
14 | UACCUACAUGAGGAUCACCCAUGUCAGGAUAUGUGCUGAGACGACAUCGACUUUCAGCGUAGAAGGGACCAGGG | – | – | 24.4 | 46.5
15 | CGACCCUGAACGAAAUCAUGCAGUCAGGAUAUACAUGAGGAUCACCCAUGUGCGUACCAACUCGUGUAGAAGGGACUUUCAGGG | – | – | 12.7 | 33.2
16 | CUGUGUUGCGGGCAGGAUAUGUAUUGGAAUACAUGAGGAUCACCCAUGUGCGGGUGUUUCACCCGACAGAAGGGCCAAUCGCGAC | 363 | 34.9 | – | –
17 | CACCCACAUGAGGAUCACCCAUGUGAGGAUAUGAUACUAUGUACUUCGGUACAUAGUAUCAGAAGGCACAGGUG | – | – | 32 | 106
18 | AUCAGUACGUGAGGAUAUGCGUUACUGCGAAAGCAGUACGGUAAGAUCACAUGAGGAUCACCCAUGUAGAAGGCACGAACUGAU | – | – | 18.9 | 37.5
19 | AAUAUGUUGCAGAAGGUUAUUUUUAUAACGAUCCACUUGACAUGAGGAUCACCCAUGUAAUUGAUGAAGGAUAUGCAAUAUAUU | – | – | 6.69 | 6.69
20 | GCCAUUUAUGUAGGAUAUGCGAGGCGAGCCUGAGCAGAAGGACAUGAGGAUCACCCAUGUAUUGCGGUUUAUGUUCAGAUCGCU | – | – | 16.1 | 18.3
